Experimental data as given in ChEMBL document CHEMBL4177624, “Rationally designed hecogenin thiosemicarbazone analogs as novel MEK inhibitors for the control of breast malignancies” (Bioorg Med Chem, 2017).

Legend:
Type in all cases: functional, cell-based
MCF7 = assay: Antiproliferative activity against human MCF7 cells after 72 hrs by MTT assay; conditions: MCF7, 72 h
Procedure, shortened: (§1)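 Six human breast carcinoma lines of differing molecular and phenotypic character were each exposed to a range of concentrations for 72 h. Proliferation was read by MTT. Results are given as mean percent viability, with IC₅₀ ± SEM calculated per cell line.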

MDA-MB-468 = assay: Antiproliferative activity against human MDA-MB-468 cells after 72 hrs by MTT assay; conditions: MDA-MB-468, 72 h; procedure, shortened: as §1
MDA-MB-231 = assay: Antiproliferative activity against human MDA-MB-231 cells after 72 hrs by MTT assay; conditions: MDA-MB-231, 72 h
Procedure, shortened: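 MDA-MB-231 triple-negative breast cancer cells were exposed to a range of concentrations for 72 h. Proliferation was read by MTT. Results are given as mean percent viability versus concentration, with IC₅₀ ± SEM calculated from the curve.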

T47D = assay: Antiproliferative activity against human T47D cells after 72 hrs by MTT assay; procedure, shortened: as §1
BT-474 = assay: Antiproliferative activity against human BT474 cells after 72 hrs by MTT assay; conditions: BT-474, 72 h; procedure, shortened: as §1
SK-BR-3 = assay: Antiproliferative activity against human SKBR3 cells after 72 hrs by MTT assay; conditions: SK-BR-3, 72 h; procedure, shortened: as §1

| SMILES | IC50 (MCF7) [µM] | IC50 (MDA-MB-468) [µM] | IC50 (MDA-MB-231) [µM] | IC50 (T47D) [µM] | IC50 (BT-474) [µM] | IC50 (SK-BR-3) [µM] |
| --- | --- | --- | --- | --- | --- | --- |
| C[C@@H]1CC[C@@]2(OC1)O[C@H]1C[C@H]3[C@@H]4CC[C@H]5C[C@@H](O)CC[C@]5(C)[C@H]4C/C(=N\NC(=S)Nc4ccc([N+](=O)[O-])cc4)[C@]3(C)[C@H]1[C@@H]2C | 7.5 | 8 | 7.3 | 11.5 | 10.3 | 7.9 |
| C[C@@H]1CC[C@@]2(OC1)O[C@H]1C[C@H]3[C@@H]4CC[C@H]5C[C@@H](O)CC[C@]5(C)[C@H]4C/C(=N\NC(=S)Nc4ccc5c(c4)OCO5)[C@]3(C)[C@H]1[C@@H]2C | 5.3 | 5.9 | 5.5 | 7.8 | 7.5 | 6.2 |
| C[C@@H]1CC[C@@]2(OC1)O[C@H]1C[C@H]3[C@@H]4CC[C@H]5C[C@@H](O)CC[C@]5(C)[C@H]4C/C(=N\NC(=O)Nc4ccccc4)[C@]3(C)[C@H]1[C@@H]2C | 10.4 | 11.9 | 9.2 | 13.5 | 11.9 | 12 |
| C[C@@H]1CC[C@@]2(OC1)O[C@H]1C[C@H]3[C@@H]4CC[C@H]5C[C@@H](O)CC[C@]5(C)[C@H]4C/C(=N\NC(=O)Nc4cccc(Cl)c4)[C@]3(C)[C@H]1[C@@H]2C | 9.7 | 10.9 | 10 | 13 | 12 | 9.8 |
| Cc1ccc(NC(=S)N/N=C2\C[C@H]3[C@@H](CC[C@H]4C[C@@H](O)CC[C@@]43C)[C@@H]3C[C@@H]4O[C@]5(CC[C@@H](C)CO5)[C@@H](C)[C@@H]4[C@@]23C)cc1 | 3.7 | 4 | 3.1 | 6.1 | 4.5 | 3.8 |
| Cc1ccc(NC(=S)N/N=C2\C[C@H]3[C@@H](CC[C@H]4C[C@@H](O)CC[C@@]43C)[C@@H]3C[C@@H]4O[C@]5(CC[C@@H](C)CO5)[C@@H](C)[C@@H]4[C@@]23C)c(C)c1 | 3 | 3.8 | 2.7 | 5.2 | 3.7 | 4.2 |
| C[C@@H]1CC[C@@]2(OC1)O[C@H]1C[C@H]3[C@@H]4CC[C@H]5C[C@@H](OC(=O)c6ccc([N+](=O)[O-])cc6)CC[C@]5(C)[C@H]4CC(=O)[C@]3(C)[C@H]1[C@@H]2C | 32.4 | > 40 | 25.3 | > 40 | > 40 | 34.9 |
| C[C@@H]1CC[C@@]2(OC1)O[C@H]1C[C@H]3[C@@H]4CC[C@H]5C[C@@H](O)CC[C@]5(C)[C@H]4C/C(=N\NC(=S)Nc4ccc(C(F)(F)F)cc4)[C@]3(C)[C@H]1[C@@H]2C | 3.7 | 3.9 | 3.2 | 3.8 | 4.4 | 4 |
| C[C@@H]1CC[C@@]2(OC1)O[C@H]1C[C@H]3[C@@H]4CC[C@H]5C[C@@H](O)CC[C@]5(C)[C@H]4C/C(=N\NC(=S)Nc4ccc(F)cc4)[C@]3(C)[C@H]1[C@@H]2C | 4 | 4.2 | 5 | 5.9 | 6.3 | 4.5 |
| C[C@@H]1CC[C@@]2(OC1)O[C@H]1C[C@H]3[C@@H]4CC[C@H]5C[C@@H](O)CC[C@]5(C)[C@H]4C/C(=N\NC(=O)Nc4cccc(C(F)(F)F)c4)[C@]3(C)[C@H]1[C@@H]2C | 13.8 | 15.3 | 14 | 20.9 | 19.2 | 15.7 |
| Cc1ccc(S(=O)(=O)NC(=O)N/N=C2\C[C@H]3[C@@H](CC[C@H]4C[C@@H](O)CC[C@@]43C)[C@@H]3C[C@@H]4O[C@]5(CC[C@@H](C)CO5)[C@@H](C)[C@@H]4[C@@]23C)cc1 | 29.3 | 36.4 | 28 | > 40 | > 40 | 31 |
| C[C@@H]1CC[C@@]2(OC1)O[C@H]1C[C@H]3[C@@H]4CC[C@H]5C[C@@H](OC(=O)c6ccc(F)cc6)CC[C@]5(C)[C@H]4CC(=O)[C@]3(C)[C@H]1[C@@H]2C | 28 | 33.4 | 27 | 29 | 30 | 36 |
| C[C@@H]1CC[C@@]2(OC1)O[C@H]1C[C@H]3[C@@H]4CC[C@H]5C[C@@H](OC(=O)c6ccccc6)CC[C@]5(C)[C@H]4CC(=O)[C@]3(C)[C@H]1[C@@H]2C | 30.3 | 34.2 | 29.1 | 37.8 | 36.3 | 33.4 |
| C[C@@H]1CC[C@@]2(OC1)O[C@H]1C[C@H]3[C@@H]4CC[C@H]5C[C@@H](OC(=O)c6cccc(C(F)(F)F)c6)CC[C@]5(C)[C@H]4CC(=O)[C@]3(C)[C@H]1[C@@H]2C | > 40 | > 40 | > 40 | > 40 | > 40 | > 40 |
| COc1ccccc1C(=O)O[C@H]1CC[C@@]2(C)[C@@H](CC[C@@H]3[C@@H]2CC(=O)[C@]2(C)[C@@H]4[C@H](C[C@@H]32)O[C@]2(CC[C@@H](C)CO2)[C@H]4C)C1 | > 40 | > 40 | > 40 | > 40 | > 40 | > 40 |
| Cc1cccc(C)c1NC(=S)N/N=C1\C[C@H]2[C@@H](CC[C@H]3C[C@@H](O)CC[C@@]32C)[C@@H]2C[C@@H]3O[C@]4(CC[C@@H](C)CO4)[C@@H](C)[C@@H]3[C@@]12C | 2.5 | 2.8 | 2.3 | 4.2 | 3.2 | 2.9 |
| C[C@@H]1CC[C@@]2(OC1)O[C@H]1C[C@H]3[C@@H]4CC[C@H]5C[C@@H](O)CC[C@]5(C)[C@H]4C/C(=N\NC(=S)Nc4ccccc4C(F)(F)F)[C@]3(C)[C@H]1[C@@H]2C | 2.2 | 2.7 | 2.1 | 2.4 | 3.1 | 2.1 |
| C[C@@H]1CC[C@@]2(OC1)O[C@H]1C[C@H]3[C@@H]4CC[C@H]5C[C@@H](O)CC[C@]5(C)[C@H]4C/C(=N\NC(=S)Nc4ccccc4[N+](=O)[O-])[C@]3(C)[C@H]1[C@@H]2C | 5 | 6.1 | 4.3 | 9 | 6.9 | 5.5 |
| COc1ccc(NC(=S)N/N=C2\C[C@H]3[C@@H](CC[C@H]4C[C@@H](O)CC[C@@]43C)[C@@H]3C[C@@H]4O[C@]5(CC[C@@H](C)CO5)[C@@H](C)[C@@H]4[C@@]23C)cc1 | 10.1 | 11.2 | 9.5 | 14.2 | 10.9 | 11.5 |
| C[C@@H]1CC[C@@]2(OC1)O[C@H]1C[C@H]3[C@@H]4CC[C@H]5C[C@@H](OC(=O)c6ccc(C#N)cc6)CC[C@]5(C)[C@H]4CC(=O)[C@]3(C)[C@H]1[C@@H]2C | 33.2 | 32.6 | 25.7 | > 40 | 35 | 34.7 |
| C[C@@H]1CC[C@@]2(OC1)O[C@H]1C[C@H]3[C@@H]4CC[C@H]5C[C@@H](OC(=O)c6ccco6)CC[C@]5(C)[C@H]4CC(=O)[C@]3(C)[C@H]1[C@@H]2C | > 40 | > 40 | > 40 | > 40 | > 40 | > 40 |
| C[C@@H]1CC[C@@]2(OC1)O[C@H]1C[C@H]3[C@@H]4CC[C@H]5C[C@@H](O)CC[C@]5(C)[C@H]4C/C(=N\NC(=S)Nc4ccccc4Cl)[C@]3(C)[C@H]1[C@@H]2C | 5.9 | 6.2 | 5.5 | 7 | 6.5 | 5.7 |
| COc1ccccc1NC(=S)N/N=C1\C[C@H]2[C@@H](CC[C@H]3C[C@@H](O)CC[C@@]32C)[C@@H]2C[C@@H]3O[C@]4(CC[C@@H](C)CO4)[C@@H](C)[C@@H]3[C@@]12C | 7.1 | 7.5 | 6.8 | 10.2 | 8.8 | 7.5 |
| C[C@@H]1CC[C@@]2(OC1)O[C@H]1C[C@H]3[C@@H]4CC[C@H]5C[C@@H](O)CC[C@]5(C)[C@H]4C/C(=N\NC(=S)Nc4cc(C(F)(F)F)cc(C(F)(F)F)c4)[C@]3(C)[C@H]1[C@@H]2C | 8 | 8.2 | 7.3 | 11 | 10.8 | 8.6 |
| C[C@@H]1CC[C@@]2(OC1)O[C@H]1C[C@H]3[C@@H]4CC[C@H]5C[C@@H](O)CC[C@]5(C)[C@H]4C/C(=N\NC(=S)Nc4c(Cl)cccc4Cl)[C@]3(C)[C@H]1[C@@H]2C | 6.4 | 7.3 | 6 | 10.4 | 6.9 | 9 |
